{
  "source": "ChEMBL document CHEMBL1955822",
  "about": "“Camptothecin (CPT) directly binds to human heterogeneous nuclear ribonucleoprotein A1 (hnRNP A1) and inhibits the hnRNP A1/topoisomerase I interaction” (Bioorg Med Chem, 2011)",
  "key": {"Drosophila melanogaster [1]": {"test_system": "Drosophila melanogaster", "test": "Growth inhibition of Drosophila melanogaster expressing Hrb87F mutant KG02089 assessed as reduction in eclosion rate at 25 uM after 15 days", "type": "functional, organism-based", "how_it_was_run": "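Eggs of Hrb87F KG02089 mutant and CantonS wild-type immersed in 25 µM drug or DMSO in 4% EtOH/5% DMSO vehicle. Adults emerging within 15 days counted. Rate = N(mutant)/N(WT) × 100%. Means ± S.E. of three independent experiments.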"}, "[2]": {"biological_target": "T1, Heterogeneous nuclear ribonucleoprotein A1 (Homo sapiens, UniProt P09651)", "T1 sequence (P09651 whole entry)": "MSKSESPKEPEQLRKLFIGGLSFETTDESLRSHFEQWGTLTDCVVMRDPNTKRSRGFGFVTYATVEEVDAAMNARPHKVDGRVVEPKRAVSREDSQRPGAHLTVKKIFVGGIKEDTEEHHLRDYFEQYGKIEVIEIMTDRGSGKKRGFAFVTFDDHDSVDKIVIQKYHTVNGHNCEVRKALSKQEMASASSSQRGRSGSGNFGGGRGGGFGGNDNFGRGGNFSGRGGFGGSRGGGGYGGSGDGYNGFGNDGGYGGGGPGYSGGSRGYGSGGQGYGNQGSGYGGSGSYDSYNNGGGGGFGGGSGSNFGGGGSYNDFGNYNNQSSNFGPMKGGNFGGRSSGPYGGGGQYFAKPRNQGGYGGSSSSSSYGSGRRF", "test": "Binding affinity to recombinant GST-tagged human hnRNP A1 expressed in Escherichia coli after 16 hrs by avidin-agarose bead pull down assay", "how_it_was_run": "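Lysate of E. coli expressing hnRNP A1-GST made by sonication in Tris pH 8.0/150 mM NaCl/EDTA/PMSF. Precleared on avidin-agarose, then mixed with biotinylated CPT probe (1 mM stock, 1:10) or DMSO for 16 h at 4 °C. Bound material captured 1 h on avidin-agarose, washed five times in PBS, run on 15% SDS-PAGE and immunoblotted for hnRNP A1.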"}, "[3]": {"biological_target": "T1, Heterogeneous nuclear ribonucleoprotein A1", "test": "Binding affinity to human hnRNP A1 expressed in HeLa cells after 16 hrs by avidin-agarose bead pull down assay", "type": "cell-based", "how_it_was_run": "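HeLa cells grown in DMEM/10% FCS, 37 °C, 5% CO2; 10^7 cells lysed 1 min in Tris pH 8.0/NaCl/EDTA/0.5% Triton-X; supernatant precleared on avidin-agarose, then 16 h at 4 °C with biotinylated CPT probe (1 mM stock, 1:10 into lysate) or DMSO; avidin-agarose capture 1 h at 4 °C, PBS washes, SDS-PAGE, anti-hnRNP A1 western blot with chemiluminescence.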"}, "[4]": {"biological_target": "T1, Heterogeneous nuclear ribonucleoprotein A1", "test": "Noncompetitive inhibition of recombinant GST-tagged human hnRNP A1 binding to recombinant His-tagged top1 cap region by SPR biosensor analysis", "how_it_was_run": "(§1)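 Biacore SPR, CM5 chip with His-tagged top I cap region (215–433) amine-coupled at pH 5, about 10,000 RU. hnRNP A1-GST injected at various concentrations with or without CPT in HBS-EP/5% DMSO, 20 µl/min, 25 °C. Data analysed by Langmuir and Lineweaver-Burk plots under a non-competitive inhibition model.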"}, "Drosophila melanogaster [5]": {"test_system": "Drosophila melanogaster", "test": "Growth inhibition of 7 day-old Drosophila melanogaster pupa expressing Hrb87F mutant KG02089 at 25 to 50 uM after 15 days", "type": "functional, organism-based", "how_it_was_run": "(§2)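 Drosophila eggs from 20 adults (laid over 24 h) immersed in 250 µl CPT at 0, 5, 12.5, 25 or 50 µM in 4% EtOH/5% DMSO. Development and pupal phenotype followed at 5, 7 and 14 days after dosing. Wild-type CantonS served as reference.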"}, "Drosophila melanogaster [6]": {"test_system": "Drosophila melanogaster", "test": "Growth inhibition of Drosophila melanogaster expressing Hrb87F mutant BG02743 assessed as reduction in eclosion rate after 15 days", "type": "functional, organism-based", "how_it_was_run": "(§3)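 Drosophila eggs from 20 adults (laid over 24 h) immersed in 250 µl CPT at 0, 5, 12.5, 25 or 50 µM in 4% EtOH/5% DMSO. Adults emerging within 15 days counted. Eclosion rate = N(µM)/N(0 µM) × 100%, compared with wild-type CantonS. Means ± S.E. of three independent experiments.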"}, "Drosophila melanogaster [7]": {"test_system": "Drosophila melanogaster", "test": "Growth inhibition of Drosophila melanogaster expressing Hrb87F mutant KG02089 assessed as reduction in eclosion rate after 15 days", "type": "functional, organism-based", "how_it_was_run": "as §3"}, "[8]": {"biological_target": "T1, Heterogeneous nuclear ribonucleoprotein A1", "test": "Inhibition of recombinant GST-tagged human hnRNP A1/his-tagged top1 cap region interaction expressed in Escherichia coli by SPR biosensor analysis", "how_it_was_run": "as §1"}, "[9]": {"biological_target": "T1, Heterogeneous nuclear ribonucleoprotein A1", "test": "Binding affinity to recombinant GST-tagged human hnRNP A1 expressed in Escherichia coli using QCM biosensor by Scatchard plot analysis", "how_it_was_run": "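Quartz crystal microbalance with GST-affinity-purified hnRNP A1-GST immobilised on gold electrode; cuvette of PBS–10% DMSO at 25 °C; CPT injected at final 12.5–250 nM; frequency change monitored; Langmuir and Scatchard plots; means ± S.E. of three independent experiments.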"}, "Drosophila melanogaster [10]": {"test_system": "Drosophila melanogaster", "test": "Growth inhibition of 7 day-old Drosophila melanogaster pupa expressing Hrb87F mutant BG02743 at 25 to 50 uM after 15 days", "type": "functional, organism-based", "how_it_was_run": "as §2"}, "[11]": {"biological_target": "T1, Heterogeneous nuclear ribonucleoprotein A1", "test": "Inhibition of recombinant GST-tagged human hnRNP A1/his-tagged top1 cap region interaction expressed in expressed in Escherichia coli assessed as pBR322 DNA relaxation after 30 mins by agarose gel electrophoresis", "how_it_was_run": "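Calf thymus topoisomerase I (2 U) incubated with 1 µg supercoiled pBR322 in Tris pH 8/KCl/MgCl2/DTT/spermidine/BSA, with or without 100 µM CPT or 0.5 µM hnRNP A1-GST, for 30 min at 37 °C. Reaction stopped with SDS at 75 °C, then proteinase K digestion. Products run on 1% agarose gel and stained with EtBr.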"}},
  "note": "Activity calls are given as the source filed them. No cut-off for these calls is given here.",
  "data": [
    {"molecule": "CC(=O)O[C@H]1C(=O)[C@@]2(C)[C@H]([C@H](OC(=O)c3ccccc3)[C@]3(O)C[C@H](OC(=O)[C@H](O)[C@@H](NC(=O)c4ccccc4)c4ccccc4)C(C)=C1C3(C)C)[C@]1(OC(C)=O)CO[C@@H]1C[C@@H]2O", "values": [
      {"measurement": "growth inhibition (GI)", "setting": "Drosophila melanogaster [1]", "value": "inactive"}
    ]},
    {"molecule": "CC[C@@]1(OC(=O)CCCCCNC(=O)CCCC[C@@H]2SC[C@@H]3NC(=O)N[C@@H]32)C(=O)OCc2c1cc1n(c2=O)Cc2cc3ccccc3nc2-1", "values": [
      {"measurement": "Activity", "setting": "[2]", "value": "Active"},
      {"measurement": "Activity", "setting": "[3]", "value": "Active"}
    ]},
    {"molecule": "CCc1c2c(nc3ccc(OC(=O)N4CCC(N5CCCCC5)CC4)cc13)-c1cc3c(c(=O)n1C2)COC(=O)[C@]3(O)CC", "values": [
      {"measurement": "growth inhibition (GI)", "setting": "Drosophila melanogaster [1]", "value": "inactive"}
    ]},
    {"molecule": "COc1cccc2c1C(=O)c1c(O)c3c(c(O)c1C2=O)C[C@@](O)(C(=O)CO)C[C@@H]3O[C@H]1C[C@H](N)[C@H](O)[C@H](C)O1", "values": [
      {"measurement": "growth inhibition (GI)", "setting": "Drosophila melanogaster [1]", "value": "inactive"}
    ]},
    {"molecule": "CC[C@@]1(O)C(=O)OCc2c1cc1n(c2=O)Cc2cc3ccccc3nc2-1", "note": "[CAMPTOTHECIN]", "values": [
      {"measurement": "inhibition", "setting": "[4]", "value": "Active"},
      {"measurement": "growth inhibition (GI)", "setting": "Drosophila melanogaster [5]", "value": "Active"},
      {"measurement": "growth inhibition (GI)", "setting": "Drosophila melanogaster [6]", "value": "Dose-dependent effect"},
      {"measurement": "growth inhibition (GI)", "setting": "Drosophila melanogaster [7]", "value": "Dose-dependent effect"},
      {"measurement": "inhibition", "setting": "[8]", "value": "Active"},
      {"measurement": "Bmax", "setting": "[9]", "value": 67, "unit": "pg/mm2"},
      {"measurement": "Kd", "setting": "[9]", "value": 82.7, "unit": "nM"},
      {"measurement": "growth inhibition (GI)", "setting": "Drosophila melanogaster [10]", "value": "Active"},
      {"measurement": "inhibition", "setting": "[11]", "value": "Active"}
    ]},
    {"molecule": "BLEOMYCIN", "values": [
      {"measurement": "growth inhibition (GI)", "setting": "Drosophila melanogaster [1]", "value": "inactive"}
    ]}
  ]
}
